Experimental data as given in article PMC8204304 (ACS Infectious Diseases, 2021).
Like-named read-outs stand apart in the source and are kept apart here.

Assays:
Pf parasites = test: Minimum inoculum resistance; type: cell-based, Plasmodium falciparum
In short: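 Pf cultures were selected at constant pressure of 3 × IC50 in two groups. The lower-inoculum group used 24 wells. The higher group started at 2 × 10^7 parasites in triplicate, covering 2 × 10^7 to 6 × 10^7. Wells were monitored for day of recrudescence. MIR = total inoculum divided by the number of recrudescent wells. A DHODH inhibitor served as positive control. Resistant clones were whole-genome sequenced.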

Dd2 [1] = conditions: read-out: Dd2 IC50; cited from earlier work
TM90C2b = test: 72 h [3H]hypoxanthine incorporation assay, TM90C2b; type: cell-based; conditions: Plasmodium falciparum
In short: (§1)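 Asexual Pf strains were tested in a modified [3H]-hypoxanthine incorporation assay. Drug-resistant laboratory strains were compared with the drug-sensitive NF54 strain. IC50s came from linear interpolation.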

Cam3.I = test: 72 h [3H]hypoxanthine incorporation assay, Cam3.I; type: cell-based; conditions: Plasmodium falciparum
In short: as §1

K1 = test: 72 h [3H]hypoxanthine incorporation assay, K1; type: cell-based; conditions: Plasmodium falciparum
In short: as §1

7G8 = test: 72 h [3H]hypoxanthine incorporation assay, 7G8; type: cell-based; conditions: Plasmodium falciparum
In short: as §1

NF54 = test: 72 h [3H]hypoxanthine incorporation assay, NF54; type: cell-based; conditions: Plasmodium falciparum
In short: as §1

Dd2 [2] = test: 72 h [3H]hypoxanthine incorporation assay, Dd2; type: cell-based; conditions: Plasmodium falciparum

IC50 (TM90C2b) [nM]	IC50 (Cam3.I) [nM]	IC50 (K1) [nM]	IC50 (7G8) [nM]	IC50 (NF54) [nM]	IC50 (Dd2 [2]) [nM]	Structure (SMILES)	minimum inoculum resistance (MIR) (Pf parasites; selection pressure 3 × IC50, parasites)	day of recrudescence (Pf parasites; starting inoculum 2 × 10^5 parasites, 24 replicates)	day of recrudescence (Pf parasites; starting inoculum 2 × 10^7 parasites, triplicate) [days]	IC50 (Dd2 [1]) [nM]
–	–	–	–	–	–	Cc1cc(Nc2ccc(S(F)(F)(F)(F)F)cc2)n2nc(C(C)(F)F)nc2n1 [DSM265]	2 × 10^7	never recrudesced	25	–
–	–	–	–	–	–	O=C(NC1Cc2ccccc2C1)c1nccnc1NC(=O)N1CCCCC1 [N-(2,3-dihydro-1H-inden-2-yl)-3-(piperidine-1-carboxamido)pyrazine-2-carboxamide]	–	–	–	63
5	11	2	2	4	6	C[C@H]1[C@H](OC(=O)CCC(=O)O)O[C@@H]2O[C@@]3(C)CC[C@H]4[C@H](C)CC[C@@H]1[C@@]24OO3 [artesunate]	–	–	–	–
135	180	202	79	8	157	CCN(CC)CCCC(C)Nc1ccnc2cc(Cl)ccc12 (stereo not shown) [chloroquine]	–	–	–	–
